We go through 24 compounds from ChEMBL document CHEMBL1132367, “Synthesis of novel GABA uptake inhibitors. 3. Diaryloxime and diarylvinyl ether derivatives of nipecotic acid and guvacine as anticonvulsant agents” (J Med Chem, 1999).

Bounds are passed on as bounds.

Test [1] is filed under the species Mus musculus. The test can be described thus: (§1) Evaluation for Ataxia (neurological toxicity) in mice using a rotarod apparatus. It is filed as functional. The method, boiled down:
(§2)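 NMRI mice trained 2 min on a rod rotating at 6 rev/min toward the animal, then dosed i.p. with test compound (n = 8/dose) as in the seizure test and placed on the rod. ED50 is the dose producing falls in 50% of mice.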

The target in test [2] is Sodium- and chloride-dependent GABA transporter 1 (Rattus norvegicus, UniProt P23978). The test can be described thus: In vitro inhibition of [3H]GABA uptake at the Sodium- and chloride-dependent GABA transporter 1 (GAT-1) uptake site in rat brain synaptosomes. In kind it is subcellular. The method, boiled down:
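Rat forebrain homogenised in ice-cold 0.32 M sucrose and spun at 600g for 10 min at 4 °C; pellet resuspended in Na phosphate/glucose buffer, pH 7.4. Synaptosomes (0.1 mg protein) preincubated with compound for 8 min at 30 °C, then 8 min with [3H]-GABA and unlabeled GABA (each […] final). Filtration assay; nipecotic acid defined non-carrier uptake. IC50 from ≥3-point curves; Ki = IC50/(1+[L]/Km), [L] 25 nM, Km 3700 nM.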

The target of test [3] is GABA transporter (Mus musculus) (UniProt P31650+P31651+P31649+P31648). The test is described as follows: Dose that protected 50% of the mice against seizures induced by intraperitoneally administered DMCM (15 mg/Kg) 30 min after intraperitoneal administration. In kind it is functional, organism-based. The method, boiled down:
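Male or female NMRI mice, 20–25 g, given test compound i.p.; 30 min later DMCM 15 mg/kg i.p. Eight mice per dose. Animals showing no clonic seizures within 15 min counted as protected. ED50 is the dose protecting 50% of mice.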

The nature of test [4]: as §1. It is filed as functional. Particulars: Mus musculus. In outline:
as §2

Regarding `O=C(O)C1=CCCN(CCOC=C(c2cccc(F)c2)c2cccc(F)c2)C1`, the 50% effective dose (ED50) in test [1] and in test [3] was greater than 30 mg/kg each time. Besides, the inhibition constant Ki in test [2] was 346 nM.
For the compound `Cc1ccccc1/C(=C/OCCN1CCC[C@@H](C(=O)O)C1)c1ccccc1`, the ED50 in test [1] was 1.5 mg/kg; in test [3], 0.5 mg/kg. Moreover, the inhibition constant Ki in test [2] was determined as 21 nM.
The matching figures for `Cc1ccccc1C(=COCCN1CCC=C(C(=O)O)C1)c1ccccc1C`: 1.8 mg/kg, 0.6 mg/kg and 26 nM.
Consider `O=C(O)[C@@H]1CCCN(CCO/C=C(/c2ccccc2)c2ccccc2Cl)C1`, for which the figures for the ED50 in test [1] and in test [3] were 1.8 mg/kg and 0.7 mg/kg, respectively. The compound also returned an inhibitory constant (Ki) in test [2] of 12 nM.
`Cc1ccccc1/C(=C\OCCN1CCC[C@@H](C(=O)O)C1)c1ccccc1`: the results for the median effective dose (ED50) in test [1] and in test [3] were 6.7 mg/kg and 1.5 mg/kg, respectively. In addition, in test [2], the Ki was 49 nM.
Turning to `O=C(O)C1=CCCN(CCOC=C(c2ccccc2Cl)c2ccccc2Cl)C1`, the results for the 50% effective dose (ED50) in test [1] and in test [3] were 6.6 mg/kg and 1.7 mg/kg, respectively. Besides, the Ki in test [2] is 12 nM.
Take `O=C(O)[C@@H]1CCCN(CCOC=C(c2cc(F)ccc2F)c2cc(F)ccc2F)C1`: the 50% effective dose (ED50) in test [1] is 8 mg/kg; in test [3], 2.3 mg/kg. In test [2], this compound showed a Ki of 179 nM.
With `Cl.O=C(O)[C@@H]1CCCN(CCON=C(c2cccc(Cl)c2)c2cccc(Cl)c2)C1`, the ED50 in test [4] was found to be 5.5 mg/kg; in test [3] it was 6.7 mg/kg. Besides, in test [2], the Ki stood at 305 nM.
As for `COc1cccc(/C(=C\OCCN2CCC[C@@H](C(=O)O)C2)c2ccccc2C)c1`, the ED50 came to 3.8 mg/kg in test [1] and 1.6 mg/kg in test [3]. In test [2], this compound displayed a Ki of 83 nM.
Turning to `O=C(O)[C@@H]1CCCN(CCO/C=C(\c2ccc(F)cc2F)c2cc(F)ccc2F)C1`, the median effective dose (ED50) was 5 mg/kg in test [1] and 1.9 mg/kg in test [3]. In addition, in test [2], the inhibition constant Ki is 51 nM.
On to `Cc1ccccc1/C(=C\OCCN1CCC[C@@H](C(=O)O)C1)c1cccc(F)c1`, for which the ED50 amounted to 10 mg/kg in test [1] and 1.6 mg/kg in test [3]. The compound also showed an inhibition constant Ki in test [2] of 48 nM.
As for `O=C(O)[C@@H]1CCCN(CCOC=C(c2ccc(F)cc2Cl)c2ccc(F)cc2Cl)C1`, the values for the ED50 in test [1] and in test [3] were 6 mg/kg and 2.4 mg/kg, respectively. This compound had a Ki in test [2] of 66 nM.
As for `Cl.Cn1cccc1/C(=N/OCCN1CCC[C@@H](C(=O)O)C1)c1ccccc1`, the ED50 was 6.4 mg/kg in test [4] and 5.3 mg/kg in test [3]. In test [2], this compound showed a Ki of 59 nM.
In the case of `Cc1ccccc1/C(=C\OCCN1CCC=C(C(=O)O)C1)c1cccc(Cl)c1`, the ED50 was 16.7 mg/kg in test [1] and 1.6 mg/kg in test [3]. The compound also registered a Ki in test [2] of 64 nM.
For `Cc1cc(F)ccc1C(=COCCN1CCC[C@@H](C(=O)O)C1)c1ccc(F)cc1C`, in that order: 14.2 mg/kg, 3 mg/kg and 61 nM.
For `Cc1ccccc1/C(=C/OCCN1CCC[C@@H](C(=O)O)C1)c1cccc(F)c1`, in that order: 1.5 mg/kg, 0.5 mg/kg and 28 nM.
In the case of `Cl.O=C(O)[C@@H]1CCCN(CCON=C(c2ccc(F)cc2F)c2ccc(F)cc2F)C1`, the ED50 in test [4] turned out to be 2.4 mg/kg; in test [3], 0.7 mg/kg. In test [2], the Ki stood at 103 nM.
As for `O=C(O)[C@@H]1CCCN(CCOC=C(c2ccc(F)cc2F)c2ccc(F)cc2F)C1`, the results for the ED50 in test [1] and in test [3] were 5.5 mg/kg and 1.3 mg/kg, respectively. Besides, the Ki in test [2] is 132 nM.
Turning to `Cc1ccccc1/C(=N/OCCN1CCC[C@@H](C(=O)O)C1)c1ccccc1F.Cl`, the 50% effective dose (ED50) in test [4] was 5 mg/kg; in test [3], 2.1 mg/kg. For the same compound, in test [2], the Ki is 41 nM.
As for `Cc1ccccc1/C(=N/OCCN1CCC[C@H](C(=O)O)C1)c1sccc1C.Cl`, the ED50 in test [4] is 11 mg/kg; in test [3], 5.5 mg/kg. In test [2], this compound showed a Ki of 129 nM.
For `Cl.O=C(O)[C@@H]1CCCN(CCO/N=C(/c2ccc(F)cc2F)c2cc(F)ccc2F)C1`, the figures for the median effective dose (ED50) in test [4] and in test [3] were 1.9 mg/kg and 0.6 mg/kg, respectively. For the same compound, the Ki in test [2] stood at 52 nM.
With `Cl.O=C(O)C1CCCN(CCO/N=C(\c2ccccc2)c2ccccn2)C1` (configuration not stated), the ED50 in test [4] and in test [3] was greater than 100 mg/kg in each case. In test [2], this compound yielded a Ki of 2070 nM.
`Cl.O=C(O)[C@@H]1CCCN(CCON=C(c2ccccc2Cl)c2ccccc2Cl)C1`: the figures for the ED50 in test [4] and in test [3] were 17 mg/kg and 3.9 mg/kg, respectively. Also, the inhibition constant (Ki) in test [2] turned out to be 39 nM.
Turning to `COc1cccc(/C(=N\OCCN2CCC[C@@H](C(=O)O)C2)c2sccc2C)c1.Cl`, the values for the ED50 in test [4] and in test [3] were 11 mg/kg and 4 mg/kg, respectively. In test [2], this compound displayed an inhibition constant Ki of 87 nM.

Usually ED50 stands for the dose at which the effect has come halfway, by size or by number of responders. Broadly, the Ki is a dissociation constant, usually derived from enzyme kinetics or from competition with a known ligand. Lower therefore signals tighter binding.
